Laboratory results reported in ChEMBL document CHEMBL4330145, “Discovery of the Cyclic Lipopeptide Gacamide A by Genome Mining and Repair of the Defective GacA Regulator in Pseudomonas fluorescens Pf0-1” (2019).
Calls of active or inactive are those of the source.

Experiments:
[1] = system: Staphylococcus aureus; test: Antibacterial activity against methicillin sensitive Staphylococcus aureus isolate 5185 after 24 hrs by agar diffusion assay; type: functional, organism-based
Method in brief: (§1)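 Plates of Columbia agar with 5% sheep blood were overlaid with 3 mL tryptic soy soft agar seeded with a TSB suspension of the test strain. Compound was diluted in DMSO to 1 mg/mL, and 3 μL was spotted on the agar surface. The inhibition-zone diameter was measured after 24 h at 37 °C. Clinical isolates were kept on Mueller−Hinton or blood agar.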

[2] = system: Staphylococcus aureus; test: Antibacterial activity against methicillin sensitive Staphylococcus aureus isolate I-11574 after 24 hrs by agar diffusion assay; type: functional, organism-based; method in brief: as §1
[3] = system: Staphylococcus aureus; test: Antibacterial activity against methicillin-resistant Staphylococcus aureus isolate LT-1334 after 24 hrs by agar diffusion assay; type: functional, organism-based
Method in brief: (§2)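 Agar diffusion: 5% sheep blood Columbia agar plates overlaid with 3 mL tryptic soy soft agar seeded with a TSB suspension of the clinical isolate. Compound diluted in DMSO to 1 mg/mL, and 3 μL spotted on the agar surface. Inhibition zone diameter measured after 24 h at 37 °C. Strains were maintained on Mueller−Hinton or blood agar.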

[4] = system: Staphylococcus aureus; test: Antibacterial activity against methicillin-resistant Staphylococcus aureus isolate LT-1338 after 24 hrs by agar diffusion assay; type: functional, organism-based; method in brief: as §2
[5] = system: Staphylococcus epidermidis; test: Antibacterial activity against methicillin-resistant Staphylococcus epidermidis isolate LT-1324 after 24 hrs by agar diffusion assay; type: functional, organism-based; method in brief: as §2
[6] = system: Candida albicans; test: Antifungal activity against Candida albicans isolate I-11301 after 24 hrs by agar diffusion assay; type: functional, organism-based
[7] = system: Candida albicans; test: Antifungal activity against Candida albicans isolate I-11134 after 24 hrs by agar diffusion assay; type: functional, organism-based
[8] = system: Citrobacter freundii; test: Antibacterial activity against Citrobacter freundii isolate I-11090 after 24 hrs by agar diffusion assay; type: functional, organism-based; method in brief: as §1
[9] = system: Klebsiella pneumoniae subsp. ozaenae; test: Antibacterial activity against Klebsiella pneumoniae subsp. ozaenae isolate I-10910 after 24 hrs by agar diffusion assay; type: functional, organism-based; method in brief: as §1
[10] = system: Enterococcus faecium; test: Antibacterial activity against Enterococcus faecium isolate I-11305b after 24 hrs by agar diffusion assay; type: functional, organism-based; method in brief: as §1
[11] = system: Enterococcus faecium; test: Antibacterial activity against Enterococcus faecium isolate I-11054 after 24 hrs by agar diffusion assay; type: functional, organism-based; method in brief: as §1
[12] = system: Escherichia coli; test: Antibacterial activity against Escherichia coli isolate I-11276b after 24 hrs by agar diffusion assay; type: functional, organism-based; method in brief: as §1
[13] = system: Escherichia coli; test: Antibacterial activity against Escherichia coli isolate O-19592 after 24 hrs by agar diffusion assay; type: functional, organism-based; method in brief: as §1
[14] = system: Stenotrophomonas maltophilia; test: Antibacterial activity against Stenotrophomonas maltophilia isolate O-16451 after 24 hrs by agar diffusion assay; type: functional, organism-based; method in brief: as §1
[15] = system: Stenotrophomonas maltophilia; test: Antibacterial activity against Stenotrophomonas maltophilia isolate I-10717 after 24 hrs by agar diffusion assay; type: functional, organism-based; method in brief: as §1
[16] = system: Pseudomonas aeruginosa; test: Antibacterial activity against Pseudomonas aeruginosa isolate I-10968 after 24 hrs by agar diffusion assay; type: functional, organism-based; method in brief: as §1
[17] = system: Staphylococcus simulans; test: Antibacterial activity against Staphylococcus simulans isolate 22 after 24 hrs by agar diffusion assay; type: functional, organism-based; method in brief: as §1
[18] = system: Micrococcus luteus; test: Antibacterial activity against Micrococcus luteus ATCC 4698 after 24 hrs by agar diffusion assay; type: functional, organism-based; settings: NCTC 2665
[19] = system: Mycolicibacterium smegmatis; test: Antibacterial activity against Mycobacterium smegmatis after 24 hrs by agar diffusion assay; type: functional, organism-based
[20] = system: Bacillus subtilis; test: Antibacterial activity against Bacillus subtilis 168 after 24 hrs by agar diffusion assay; type: functional, organism-based; settings: subsp. subtilis str. 168
[21] = system: Listeria welshimeri; test: Antibacterial activity against Listeria welshimeri DSM 20650 after 24 hrs by agar diffusion assay; type: functional
[22] = system: Corynebacterium xerosis; test: Antibacterial activity against Corynebacterium xerosis after 24 hrs by agar diffusion assay; type: functional, organism-based
[23] = system: Staphylococcus aureus; test: Antibacterial activity against Staphylococcus aureus after 24 hrs by agar diffusion assay; type: functional, organism-based
[24] = system: Staphylococcus aureus; test: Antibacterial activity against Staphylococcus aureus isolate 133 after 24 hrs by agar diffusion assay; type: functional, organism-based; method in brief: as §1
[25] = system: Agrobacterium tumefaciens; test: Antibacterial activity against Agrobacterium tumefaciens B6 after 24 hrs by agar diffusion assay; type: functional, organism-based
[26] = system: Agrobacterium tumefaciens; test: Antibacterial activity against Agrobacterium tumefaciens C58 after 24 hrs by agar diffusion assay; type: functional, organism-based
[27] = system: Erwinia amylovora; test: Antibacterial activity against Erwinia amylovora Ea153 after 24 hrs by agar diffusion assay; type: functional, organism-based
[28] = system: Pseudomonas syringae pv. tomato str. DC3000; test: Antibacterial activity against Pseudomonas syringae DC3000 after 24 hrs by agar diffusion assay; type: functional
[29] = system: Pseudomonas fluorescens; test: Antibacterial activity against Pseudomonas fluorescence A506 after 24 hrs by agar diffusion assay; type: functional, organism-based
[30] = system: Priestia megaterium; test: Antibacterial activity against Bacillus megaterium Km after 24 hrs by agar diffusion assay; type: functional, organism-based
[31] = system: Rhodococcus fascians; test: Antibacterial activity against Rhodococcus fascians A44A after 24 hrs by agar diffusion assay; type: functional, organism-based; settings: Rhodococcoides fascians
[32] = system: Arthrobacter crystallopoietes; test: Antibacterial activity against Arthrobacter crystallopoietes DSM 20117 after 24 hrs by microtiter plate broth dilution assay; settings: Crystallibacter crystallopoietes, DSM 20117, 24 h

CCCCCCC[C@@H](O)CC(=O)N[C@H](CC(C)C)C(=O)N[C@H](CC(=O)O)C(=O)N[C@H](CCC(N)=O)C(=O)N[C@H](C(=O)N[C@H](CC(C)C)C(=O)N[C@H](CCC(N)=O)C(=O)N[C@@H]1COC(=O)[C@H]([C@@H](C)CC)NC(=O)[C@@H](CO)NC(=O)[C@H](CC(C)C)NC(=O)[C@H](CC(C)C)NC1=O)[C@H](C)CC
inactive: Activity [1] | Activity [2] | Activity [3] | Activity [4] | Activity [5] | Activity [6] | Activity [7] | Activity [8] | Activity [9] | Activity [10] | Activity [11] | Activity [12] | Activity [13] | Activity [14] | Activity [15] | Activity [16] | Activity [17] | Activity [18] | Activity [19] | Activity [20] | Activity [21] | Activity [22] | Activity [23] | Activity [24] | Activity [25] | Activity [26] | Activity [27] | Activity [28] | Activity [29] | Activity [30] | Activity [31]
32 µg/mL: MIC [32]
